Source: paper PMC7820547 (iScience, 2021)
Residue numbers refer to the chain shown, from its start.

Legend:
[1] = target: T1, hSHMT1 WT (Homo sapiens, UniProt P34896); experiment: Surface plasmon resonance binding of Gly-DCA to hSHMT1 WT
T1 sequence (P34896 1-483): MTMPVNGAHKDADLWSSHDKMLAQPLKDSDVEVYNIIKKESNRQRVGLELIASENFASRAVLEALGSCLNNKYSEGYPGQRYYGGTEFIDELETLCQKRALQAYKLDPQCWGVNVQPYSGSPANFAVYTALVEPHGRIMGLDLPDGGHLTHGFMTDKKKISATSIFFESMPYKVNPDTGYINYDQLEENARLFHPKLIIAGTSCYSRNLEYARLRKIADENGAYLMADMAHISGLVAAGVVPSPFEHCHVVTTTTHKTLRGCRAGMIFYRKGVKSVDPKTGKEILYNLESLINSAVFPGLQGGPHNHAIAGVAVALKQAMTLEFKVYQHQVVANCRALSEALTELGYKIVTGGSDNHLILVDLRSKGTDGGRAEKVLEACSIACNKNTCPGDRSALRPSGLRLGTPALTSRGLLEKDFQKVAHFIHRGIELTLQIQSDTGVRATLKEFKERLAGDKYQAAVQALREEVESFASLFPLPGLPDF
How it was run: (§1)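 His6-hSHMT1, wild type or point mutant, was captured fresh on an NTA sensor chip each cycle. Contact 30 s, dissociation 300 s; Kd by Scatchard analysis.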

[2] = target: T2, hSHMT1 E75L (Homo sapiens, UniProt P34896, E75L); experiment: Surface plasmon resonance binding of Gly-DCA to mutant hSHMT1 E75L
T2 sequence (P34896 1-483 E75L): T1 sequence (P34896 1-483) with E75L
How it was run: as §1

[3] = target: T3, hSHMT1 R402A (Homo sapiens, UniProt P34896, R402A); experiment: Surface plasmon resonance binding of Gly-DCA to mutant hSHMT1 R402A; conditions: SPR, 25°C
T3 sequence (P34896 1-483 R402A): T1 sequence (P34896 1-483) with R402A
How it was run: as §1

[4] = target: T4, hSHMT2 WT (Homo sapiens, UniProt P34897); experiment: Surface plasmon resonance binding of Gly-DCA to hSHMT2 WT
T4 sequence (P34897 30-504): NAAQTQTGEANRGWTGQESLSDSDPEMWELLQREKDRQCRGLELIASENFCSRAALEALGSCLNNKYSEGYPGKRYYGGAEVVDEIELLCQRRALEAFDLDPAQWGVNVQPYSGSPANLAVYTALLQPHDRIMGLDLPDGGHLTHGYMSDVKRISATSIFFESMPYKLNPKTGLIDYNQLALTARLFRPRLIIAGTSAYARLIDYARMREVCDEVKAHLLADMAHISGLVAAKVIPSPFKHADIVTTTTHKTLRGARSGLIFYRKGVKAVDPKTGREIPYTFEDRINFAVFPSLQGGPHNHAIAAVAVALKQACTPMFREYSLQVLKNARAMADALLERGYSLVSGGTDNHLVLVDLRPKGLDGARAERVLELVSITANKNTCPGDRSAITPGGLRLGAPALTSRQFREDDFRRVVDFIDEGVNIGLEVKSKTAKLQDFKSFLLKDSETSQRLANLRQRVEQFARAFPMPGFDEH
How it was run: (§2)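 Wild-type or mutant His6-hSHMT2 was captured on an NTA sensor chip in each cycle. Analyte (test compound) was run at 0.8, 0.4, 0.2, 0.1, 0.05 and 0.025 µM in 10 mM HEPES pH 7.5, 200 mM NaCl, 2 mM β-mercaptoethanol, 50 µM PLP, 0.01% Tween 20 and 5% DMSO. Contact 30 s, dissociation 300 s; Scatchard-derived Kd.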

[5] = target: T5, hSHMT2 E98L (Homo sapiens, UniProt P34897, E98L); experiment: Surface plasmon resonance binding of Gly-DCA to mutant hSHMT2 E98L; conditions: SPR, 25°C
T5 sequence (P34897 30-504 E98L): T4 sequence (P34897 30-504) with E69L
How it was run: as §2

[6] = target: T6, hSHMT2 R425A (Homo sapiens, UniProt P34897, R425A); experiment: Surface plasmon resonance binding of Gly-DCA to mutant hSHMT2 R425A; conditions: SPR, 25°C
T6 sequence (P34897 30-504 R425A): T4 sequence (P34897 30-504) with R396A
How it was run: as §2

[7] = target: T7, hSHMT2 (Homo sapiens, UniProt P34897); experiment: Isothermal titration calorimetry; type: binding
T7 sequence (P34897 30-504): T4 sequence (P34897 30-504)
How it was run: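 Purified His6-hSHMT2 (28.9 µM) in the cell was titrated with 300 µM test compound from the syringe at 37 °C, stirring 750 rpm. One small initial injection, then 12 injections at 180 s intervals; thermodynamic parameters were calculated from the titration.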

[8] = target: T8, hSHMT1 (Homo sapiens, UniProt P34896); experiment: Differential scanning calorimetry; type: binding; conditions: DSC, 50 μM Gly-DCA, 18 μM hSHMT1; Tm without ligand 69.6°C
T8 sequence (P34896 1-483): T1 sequence (P34896 1-483)
How it was run: (§3)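 Recombinant His6-tagged human enzyme from E. coli BL21(DE3)pLysS, Ni-NTA then gel filtration. Scanned 20 to 110 °C at 1 °C/min in 10 mM HEPES pH 7.5, 0.5 mM EDTA, 2 mM β-mercaptoethanol and 1% DMSO, with 18 µM (1.0 mg/mL) enzyme and 50 µM test compound. hSHMT1 used 100 mM NaCl and no PLP; hSHMT2 used 200 mM NaCl and 50 µM PLP. Non-two-state denaturation model fitted.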

[9] = target: T7, hSHMT2; experiment: Differential scanning calorimetry; type: binding; conditions: DSC, 50 μM Gly-DCA, 18 μM hSHMT2, 50 μM PLP; Tm without ligand 65.1°C
How it was run: as §3

[10] = target: T8, hSHMT1; conditions: ITC, ref Nonaka et al., 2019, cited from earlier work
[11] = target: T7, hSHMT2; experiment: Inhibition assay of Ser-Gly conversion; type: biochemical
[12] = ITC, 37°C, pH 7.5, 200 mM NaCl, 50 μM PLP

For `CC(CCC(=O)NCC(=O)O)C1CCC2C3CCC4CC(O)CCC4(C)C3CC(O)C12C` (stereo not shown) [Gly-DCA, glycodeoxycholic acid], which Kd [1] is on record?
Its Kd is 7.6 µM.

And the Kd [2]?
The Kd was 73.5 µM.

What about the “binding affinity for hSHMT1 R402A” value [3] of the same molecule?
Its value is “too weak to quantitate”.

And the Kd [4]?
Its Kd is 0.064 µM.

And the “binding affinity for hSHMT2 E98L” value [5]?
The value was “too weak to quantitate”.

What about the “binding affinity for hSHMT2 R425A” value [6] of the same molecule?
The value was “too weak to quantitate”.

What about the Kd [7] of the same molecule?
The Kd was 0.25 µM.

What about the “hSHMT2 N (stoichiometry, binding ratio)” value ([7]; ITC, 37°C) of the same molecule?
The value was 0.83.

And the “hSHMT2 ΔG” value [7, 12]?
The value was -9.4 kcal/mol.

What about the “hSHMT2 ΔH” value [7, 12] of the same molecule?
The value was -8.6 kcal/mol.

What about the “hSHMT2 −TΔS” value [7, 12] of the same molecule?
The value was -0.8 kcal/mol.

And the “Tm of hSHMT1 w/ Gly-DCA” value [8]?
Its value is 78.8 °C.

What about the “Tm of hSHMT2 w/ Gly-DCA” value [9] of the same molecule?
Its value is 77.4 °C.

And the “hSHMT1 ΔG” value ([10]; 100 mM NaCl, 0 µM PLP)?
The value was -7.4 kcal/mol.

What about the “hSHMT1 ΔH” value ([10]; 100 mM NaCl, 0 µM PLP) of the same molecule?
Its value is -2.2 kcal/mol.

What about the “hSHMT1 −TΔS” value ([10]; 100 mM NaCl, 0 µM PLP) of the same molecule?
Its value is -5.2 kcal/mol.

And the “hSHMT1 N (stoichiometry, binding ratio)” value [10]?
The value was 1.06.

And the Kd ([10]; read-out: hSHMT1 Kd, 100 mM NaCl, 0 µM PLP)?
The Kd was 5.7 µM.

Which IC50 [11] does the source give for `C[C@H](CCC(=O)NCCS(=O)(=O)O)[C@H]1CC[C@H]2[C@@H]3CC[C@@H]4C[C@H](O)CC[C@]4(C)[C@H]3CC[C@]12C` [Tau-LCA, taurolithocholic acid] here?
The IC50 was 2.6 µM.
